{"data": "Measured values of several laboratories", "target": "Serine/threonine-protein kinase STK11 (STK11, Homo sapiens, UniProt Q15831)", "Sequence (Q15831 1-433, as in one of the studies)": "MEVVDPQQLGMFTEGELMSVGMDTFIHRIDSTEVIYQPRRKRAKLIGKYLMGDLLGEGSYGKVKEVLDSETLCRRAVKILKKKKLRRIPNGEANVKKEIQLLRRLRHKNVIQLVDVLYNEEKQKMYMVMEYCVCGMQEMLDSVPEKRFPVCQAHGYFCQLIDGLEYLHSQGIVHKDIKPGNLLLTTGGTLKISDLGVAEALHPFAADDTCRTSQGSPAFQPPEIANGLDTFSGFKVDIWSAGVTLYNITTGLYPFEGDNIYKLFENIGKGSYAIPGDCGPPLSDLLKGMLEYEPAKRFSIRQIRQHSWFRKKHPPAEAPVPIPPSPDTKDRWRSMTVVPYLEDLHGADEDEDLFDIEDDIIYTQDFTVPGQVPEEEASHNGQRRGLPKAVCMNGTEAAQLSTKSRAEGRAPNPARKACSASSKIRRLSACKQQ", "note": "Protocols differ between the studies behind these lines."}
{"Compound": "O=C(NCCCN1CCOCC1)c1ccc(Nc2nccc(-c3cc4ccccc4s3)n2)cc1", "assay": "binding, competition with immobilised ligand", "setting": "1 µM", "remaining binding [%]": 3.9}
{"Compound": "O=C(Nc1c[nH]nc1C(=O)NC1CCNCC1)c1cc(F)cc(F)c1", "assay": "binding, competition with immobilised ligand", "setting": "1 µM", "remaining binding [%]": 78}
{"Compound": "O=C(NCCCN1CCOCC1)c1ccc(Nc2ncc(Cl)c(-c3ccc(Cl)s3)n2)cc1", "assay": "binding, competition with immobilised ligand", "setting": "1 µM", "remaining binding [%]": 0}
{"Compound": "N#Cc1ccccc1CSc1nnc2c(n1)[nH]c1ccccc12", "assay": "binding, competition with immobilised ligand", "setting": "10 µM", "remaining binding [%]": 87}
{"Compound": "C[C@H]1CCN(c2nccc(-c3cnn4ncccc34)n2)C1", "assay": "binding", "setting": "1 µM", "remaining binding [%]": 80}
{"Compound": "CS(=O)(=O)N1CCCC(NC(=O)[C@H](CCC2CCCCC2)NC(=O)c2ccc(CNc3ncnc4c3nnn4-c3ccccc3)cc2)C1 (stereo partly drawn)", "assay": "cell-free assay, competition with immobilised ligand", "setting": "0.1 µM", "remaining binding [%]": 100}
{"Compound": "COc1ccnn2ncc(-c3ccnc(N(C)C)n3)c12", "assay": "binding", "setting": "1 µM", "remaining binding [%]": 91}
{"Compound": "O=C(O)[C@H]1[C@H](Cn2nnc3ccccc3c2=O)CC[C@@H]1C(=O)c1ccc(OCCC2CCOCC2)cc1", "assay": "cell-free assay, competition with immobilised ligand", "setting": "1 µM", "remaining binding [%]": 76}
{"Compound": "C[C@@H]1CN(c2ccc3ncc(-c4ccc5[nH]nc(C6CC6)c5c4)n3n2)C[C@H](C)O1", "assay": "binding, competition with immobilised ligand", "setting": "0.5 µM", "remaining binding [%]": 94}
{"Compound": "CN(C)c1ncc(F)c(-c2cnn3ncccc23)n1", "assay": "binding", "setting": "1 µM", "remaining binding [%]": 100}
{"Compound": "O=C(O)c1cc(-c2ccc(C3CCNCC3)cc2)c2ccc(-c3ccc(C(F)(F)F)cc3)cc2c1", "assay": "cell-free assay, competition with immobilised ligand", "setting": "1 µM", "remaining binding [%]": 100}
{"Compound": "O=C(c1ccc(Nc2ncc(Cl)c(-c3ccc(Cl)s3)n2)cc1)N1CCC(N2CCCC2)CC1", "assay": "binding, competition with immobilised ligand", "setting": "1 µM", "remaining binding [%]": 7.2}
{"Compound": "CN(CCCC(F)(F)F)c1nccc(-c2cnn3ncccc23)n1", "assay": "binding", "setting": "1 µM", "remaining binding [%]": 100}
{"Compound": "C=CC(=O)N1CCC(C(=O)NCC(=O)N2CCN(c3nc(-c4cnc(N)nc4C(F)F)nc(N4CCOCC4)n3)CC2)CC1", "assay": "binding, competition with immobilised ligand", "setting": "1 µM", "remaining binding [%]": 100}
{"Compound": "CNC(=O)[C@@H]1CC[C@@H](n2c(-c3ccc4cnccc4c3)nc3ccc(C(=O)NCc4cccc(C(N)=O)c4)cc32)C1", "assay": "binding, competition with immobilised ligand", "setting": "1 µM", "remaining binding [%]": 93}
{"Compound": "Cc1nc(C2CCN(C(=O)c3ccc(OC(F)(F)F)cc3N)CC2)c2ncc(N3CCN(C)CC3)cc2n1", "assay": "cell-free assay, competition with immobilised ligand", "setting": "1 µM", "remaining binding [%]": 100}
{"Compound": "CCN1CCN(Cc2ccc(C(=O)Nc3ccc(C)c(Oc4ccc5c(c4)CC(=O)N5)c3)cc2C(F)(F)F)CC1", "assay": "binding, competition with immobilised ligand", "setting": "1 µM", "remaining binding [%]": 100}
{"Compound": "CO[C@H]1CC[C@H](CNc2ccc(S(=O)(=O)NC(=O)c3ccc(N4CCN(CC5=C(c6ccc(Cl)cc6)CC(C)(C)CC5)CC4)cc3Oc3cnc4[nH]ccc4c3)cc2[N+](=O)[O-])CC1", "assay": "cell-free assay, competition with immobilised ligand", "setting": "1 µM", "remaining binding [%]": 59}
{"Compound": "C[C@@H](c1ccc(-n2cnc3c(N)ncnc32)cc1)N1CCc2nn(C)c(Cc3ccccc3)c2C1=O", "assay": "binding, competition with immobilised ligand", "setting": "0.1 µM", "remaining binding [%]": 100}
{"Compound": "Nc1ncc2c(n1)-c1c([nH]c3ccc(C#CC4CC4)cc13)CCCC2", "assay": "binding, competition with immobilised ligand", "setting": "1 µM", "remaining binding [%]": 100}
{"Compound": "F[C@@H]1CCN(c2nccc(-c3cnn4ncccc34)n2)C1", "assay": "binding", "setting": "1 µM", "remaining binding [%]": 100}
{"Compound": "CCc1ccccc1C(=O)Nc1n[nH]c2c(C)c(F)c(C3C(C#N)=C(C)N(C)C(C)=C3C#N)cc12", "assay": "cell-free assay, competition with immobilised ligand", "setting": "1 µM", "remaining binding [%]": 100}
{"Compound": "CN(C)c1nccc(-c2cnn3ncccc23)n1", "assay": "binding", "setting": "1 µM", "remaining binding [%]": 100}
{"Compound": "Cc1cc(NC(=O)c2cccc(S(F)(F)(F)(F)F)c2)cc(-n2ccn3nc(-c4cccnc4)cc23)c1", "assay": "cell-free assay, competition with immobilised ligand", "setting": "1 µM", "remaining binding [%]": 100}
